Assay results published in ChEMBL document CHEMBL1641426, “Microwave assisted one pot synthesis of some novel 2,5-disubstituted 1,3,4-oxadiazoles as antifungal agents” (2011).
≈ marks a conversion by molar mass, not a printed value. Calls of active or inactive are those of the source. No cut-off for these calls is given here.

Columns and labels:
[1] = system: Aspergillus flavus; experiment: Antifungal activity against Aspergillus flavus assessed as macroscopically visible colonies after 48 and 72 hrs by standard agar dilution method; format: functional
In short: (§1)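 MIC by standard agar method. Tested against Candida albicans, Fusarium oxysporum, Aspergillus flavus, Aspergillus niger and Cryptococcus neoformans. Dimethyl sulfoxide served as solvent control, and miconazole and fluconazole served as reference standards.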

[2] = system: Aspergillus niger; experiment: Antifungal activity against Aspergillus niger assessed as macroscopically visible colonies after 48 and 72 hrs by standard agar dilution method; format: functional; in short: as §1
[3] = system: Fusarium oxysporum; experiment: Antifungal activity against Fusarium oxysporum assessed as macroscopically visible colonies after 48 and 72 hrs by standard agar dilution method; format: functional; in short: as §1
[4] = system: Cryptococcus neoformans; experiment: Antifungal activity against Cryptococcus neoformans assessed as appearance of macroscopically visible colonies after 48 and 72 hrs by standard agar dilution method; format: functional; in short: as §1
[5] = system: Candida albicans; experiment: Antifungal activity against Candida albicans assessed as macroscopically visible colonies after 48 and 72 hrs by standard agar dilution method; format: functional; in short: as §1
[6] = system: Cryptococcus neoformans; experiment: Antifungal activity against Cryptococcus neoformans assessed as appearance of macroscopically visible colonies upto 200 ug/ml after 48 and 72 hrs by standard agar dilution method; format: functional, organism-based; in short: as §1
[7] = system: Aspergillus niger; experiment: Antifungal activity against Aspergillus niger assessed as macroscopically visible colonies upto 200 ug/ml after 48 and 72 hrs by standard agar dilution method; format: functional, organism-based; in short: as §1
[8] = system: Candida albicans; experiment: Antifungal activity against Candida albicans assessed as macroscopically visible colonies upto 200 ug/ml after 48 and 72 hrs by standard agar dilution method; format: functional, organism-based; in short: as §1

For `CS(=O)(=O)N1CCC(n2cc(-c3nnc(-c4ccccc4)o3)nn2)CC1`, which MIC [1] is on record?
Its MIC is 45 µg/mL (≈ 120 µM).

What about the MIC [2] of the same compound?
The MIC was 40 µg/mL (≈ 107 µM).

And the MIC [3]?
Its MIC is 40 µg/mL (≈ 107 µM).

And the MIC [4]?
Its MIC is 55 µg/mL (≈ 147 µM).

What about the MIC [5] of the same compound?
Its MIC is 35 µg/mL (≈ 93.5 µM).

For `O=C(c1ccc(Cl)cc1)N1CCC(n2cc(-c3nnc(-c4ccccc4)o3)nn2)CC1`, which Activity [6] is on record?
Its Activity is “inactive”.

What about the MIC [1] of the same compound?
Its MIC is 90 µg/mL (≈ 207 µM).

And the MIC [2]?
Its MIC is 100 µg/mL (≈ 230 µM).

And the MIC [3]?
Its MIC is 90 µg/mL (≈ 207 µM).

And the MIC [5]?
Its MIC is 150 µg/mL (≈ 345 µM).

`CC(C)(C)OC(=O)N1CCC(n2cc(-c3nnc(-c4ccccc4)o3)nn2)CC1` was tested. Which Activity [6] did it give?
Its Activity is “inactive”.

What about the MIC [1] of the same compound?
Its MIC is 100 µg/mL (≈ 252 µM).

What about the MIC [2] of the same compound?
Its MIC is 150 µg/mL (≈ 378 µM).

And the MIC [3]?
Its MIC is 125 µg/mL (≈ 315 µM).

What about the MIC [5] of the same compound?
Its MIC is 100 µg/mL (≈ 252 µM).

`CN1CCC(n2cc(-c3nnc(-c4ccccc4)o3)nn2)CC1` was tested. Which MIC [1] did it give?
Its MIC is 60 µg/mL (≈ 193 µM).

What about the MIC [2] of the same compound?
Its MIC is 80 µg/mL (≈ 258 µM).

And the MIC [3]?
Its MIC is 70 µg/mL (≈ 226 µM).

And the MIC [4]?
Its MIC is 90 µg/mL (≈ 290 µM).

What about the MIC [5] of the same compound?
The MIC was 70 µg/mL (≈ 226 µM).

With `CCN1CCC(n2cc(-c3nnc(-c4cccc(Cl)c4)o3)nn2)CC1` as the compound, how does the MIC [1] read?
Its MIC is 25 µg/mL (≈ 69.7 µM).

And the MIC [2]?
The MIC was 50 µg/mL (≈ 139 µM).

What about the MIC [3] of the same compound?
The MIC was 35 µg/mL (≈ 97.5 µM).

What about the MIC [4] of the same compound?
The MIC was 50 µg/mL (≈ 139 µM).

And the MIC [5]?
Its MIC is 40 µg/mL (≈ 111 µM).

What does the source list for `CCN1CCC(n2cc(-c3nnc(-c4cccc(O)c4)o3)nn2)CC1`?
MIC [1]: 20 µg/mL (≈ 58.8 µM); MIC [2]: 20 µg/mL (≈ 58.8 µM); MIC [3]: 35 µg/mL (≈ 103 µM); MIC [4]: 60 µg/mL (≈ 176 µM); MIC [5]: 35 µg/mL (≈ 103 µM)

What does the source list for `Cc1cccc(-c2nnc(-c3cn(C4CCN(C(=O)c5ccccc5)CC4)nn3)o2)c1`?
Activity [6]: inactive; MIC [1]: 150 µg/mL (≈ 362 µM); Activity [7]: inactive; Activity [8]: inactive; MIC [3]: 100 µg/mL (≈ 241 µM)

What does the source list for `Clc1ccc(COC(Cn2ccnc2)c2ccc(Cl)cc2Cl)c(Cl)c1` (stereo not given) [MICONAZOLE]?
MIC [1]: 12.5 µg/mL (≈ 30 µM); MIC [2]: 12.5 µg/mL (≈ 30 µM); MIC [3]: 25 µg/mL (≈ 60.1 µM); MIC [4]: 25 µg/mL (≈ 60.1 µM); MIC [5]: 25 µg/mL (≈ 60.1 µM)

With `CS(=O)(=O)N1CCC(n2cc(-c3nnc(-c4cccc(Cl)c4)o3)nn2)CC1` as the compound, how does the MIC [1] read?
Its MIC is 15 µg/mL (≈ 36.7 µM).

What about the MIC [2] of the same compound?
Its MIC is 20 µg/mL (≈ 48.9 µM).

And the MIC [3]?
Its MIC is 25 µg/mL (≈ 61.1 µM).

And the MIC [4]?
The MIC was 50 µg/mL (≈ 122 µM).

And the MIC [5]?
The MIC was 25 µg/mL (≈ 61.1 µM).

`CN1CCC(n2cc(-c3nnc(-c4cccc(O)c4)o3)nn2)CC1` was tested. Which Activity [6] did it give?
Its Activity is “inactive”.

And the MIC [1]?
Its MIC is 25 µg/mL (≈ 76.6 µM).

What about the MIC [2] of the same compound?
Its MIC is 35 µg/mL (≈ 107 µM).

What about the MIC [3] of the same compound?
The MIC was 35 µg/mL (≈ 107 µM).

And the MIC [5]?
The MIC was 40 µg/mL (≈ 123 µM).

Which results are given for `O=C(c1ccccc1)N1CCC(n2cc(-c3nnc(-c4ccccc4)o3)nn2)CC1`?
Activity [6]: inactive; MIC [1]: 150 µg/mL (≈ 375 µM); Activity [8]: inactive; MIC [2]: 175 µg/mL (≈ 437 µM); MIC [3]: 100 µg/mL (≈ 250 µM)

`CCN1CCC(n2cc(-c3nnc(-c4ccccc4)o3)nn2)CC1` was tested. Which MIC [1] did it give?
Its MIC is 60 µg/mL (≈ 185 µM).

And the MIC [2]?
The MIC was 80 µg/mL (≈ 247 µM).

And the MIC [3]?
The MIC was 50 µg/mL (≈ 154 µM).

What about the MIC [4] of the same compound?
The MIC was 80 µg/mL (≈ 247 µM).

And the MIC [5]?
Its MIC is 55 µg/mL (≈ 170 µM).

`CN1CCC(n2cc(-c3nnc(-c4cccc(Cl)c4)o3)nn2)CC1` was tested. Which MIC [1] did it give?
Its MIC is 40 µg/mL (≈ 116 µM).

And the MIC [2]?
Its MIC is 45 µg/mL (≈ 131 µM).

And the MIC [3]?
Its MIC is 50 µg/mL (≈ 145 µM).

And the MIC [4]?
Its MIC is 150 µg/mL (≈ 435 µM).

What about the MIC [5] of the same compound?
The MIC was 55 µg/mL (≈ 160 µM).

How did the Activity [6] turn out when `CC(=O)N1CCC(n2cc(-c3nnc(-c4cccc(Cl)c4)o3)nn2)CC1` was run?
Its Activity is “inactive”.

And the MIC [1]?
Its MIC is 20 µg/mL (≈ 53.6 µM).

And the MIC [2]?
Its MIC is 25 µg/mL (≈ 67.1 µM).

And the MIC [3]?
Its MIC is 30 µg/mL (≈ 80.5 µM).

And the MIC [5]?
The MIC was 35 µg/mL (≈ 93.9 µM).

`CS(=O)(=O)N1CCC(n2cc(-c3nnc(-c4cccc([N+](=O)[O-])c4)o3)nn2)CC1` was tested. Which MIC [1] did it give?
Its MIC is 50 µg/mL (≈ 119 µM).

What about the MIC [2] of the same compound?
The MIC was 70 µg/mL (≈ 167 µM).

And the MIC [3]?
Its MIC is 55 µg/mL (≈ 131 µM).

What about the MIC [4] of the same compound?
The MIC was 90 µg/mL (≈ 215 µM).

What about the MIC [5] of the same compound?
Its MIC is 40 µg/mL (≈ 95.4 µM).

With `CC(=O)N1CCC(n2cc(-c3nnc(-c4cccc(C)c4)o3)nn2)CC1` as the compound, how does the Activity [6] read?
The Activity was “inactive”.

What about the MIC [1] of the same compound?
Its MIC is 35 µg/mL (≈ 99.3 µM).

And the MIC [2]?
Its MIC is 40 µg/mL (≈ 114 µM).

What about the MIC [3] of the same compound?
Its MIC is 40 µg/mL (≈ 114 µM).

What about the MIC [5] of the same compound?
Its MIC is 45 µg/mL (≈ 128 µM).

Which MIC [1] does the source give for `OC(Cn1cncn1)(Cn1cncn1)c1ccc(F)cc1F` [FLUCONAZOLE] here?
The MIC was 5 µg/mL (≈ 16.3 µM).

And the MIC [2]?
Its MIC is 10 µg/mL (≈ 32.7 µM).

And the MIC [3]?
Its MIC is 5 µg/mL (≈ 16.3 µM).

And the MIC [4]?
The MIC was 5 µg/mL (≈ 16.3 µM).

And the MIC [5]?
Its MIC is 5 µg/mL (≈ 16.3 µM).

For `CCN1CCC(n2cc(-c3nnc(-c4cccc(OC)c4)o3)nn2)CC1`, which MIC [1] is on record?
The MIC was 50 µg/mL (≈ 141 µM).

What about the MIC [2] of the same compound?
The MIC was 75 µg/mL (≈ 212 µM).

What about the MIC [3] of the same compound?
Its MIC is 60 µg/mL (≈ 169 µM).

And the MIC [4]?
The MIC was 100 µg/mL (≈ 282 µM).

And the MIC [5]?
The MIC was 50 µg/mL (≈ 141 µM).

What does the source list for `COc1cccc(-c2nnc(-c3cn(C4CCN(C)CC4)nn3)o2)c1`?
MIC [1]: 50 µg/mL (≈ 147 µM); MIC [2]: 70 µg/mL (≈ 206 µM); MIC [3]: 65 µg/mL (≈ 191 µM); MIC [4]: 80 µg/mL (≈ 235 µM); MIC [5]: 60 µg/mL (≈ 176 µM)

`CS(=O)(=O)N1CCC(n2cc(-c3nnc(-c4cccc(O)c4)o3)nn2)CC1` was tested. Which MIC [1] did it give?
Its MIC is 15 µg/mL (≈ 38.4 µM).

What about the MIC [2] of the same compound?
The MIC was 15 µg/mL (≈ 38.4 µM).

And the MIC [3]?
The MIC was 25 µg/mL (≈ 64 µM).

What about the MIC [4] of the same compound?
Its MIC is 100 µg/mL (≈ 256 µM).

What about the MIC [5] of the same compound?
The MIC was 30 µg/mL (≈ 76.8 µM).

`c1ccc(-c2nnc(-c3cn(C4CCNCC4)nn3)o2)cc1` was tested. Which MIC [1] did it give?
The MIC was 90 µg/mL (≈ 304 µM).

And the MIC [2]?
The MIC was 125 µg/mL (≈ 422 µM).

And the MIC [3]?
The MIC was 85 µg/mL (≈ 287 µM).

What about the MIC [4] of the same compound?
The MIC was 150 µg/mL (≈ 506 µM).

What about the MIC [5] of the same compound?
Its MIC is 80 µg/mL (≈ 270 µM).
